Assay results as given in ChEMBL document CHEMBL1154076, “New furanoflavanoids, intestinal alpha-glucosidase inhibitory and free-radical (DPPH) scavenging, activity from antihyperglycemic root extract of Derris indica (Lam.)” (Bioorg Med Chem, 2009).
The source made the active and inactive calls. The rule behind the calls is not given here.

Columns and labels:
[1] = tested on: Radical scavenging activity; assay: Antioxidant activity assessed as DPPH radical scavenging activity; type: functional
Summary of the method: (§1)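 DPPH (0.5 mM solution in absolute ethanol) is mixed with test sample (1 mg/mL DMSO stock) in 0.1 M Tris-HCl, pH 7.4. The mixture is shaken, kept in the dark for 30 min, and read at 517 nm. Scavenging % = (1 − B/A) × 100 versus a no-sample control. SC50 comes from logarithmic regression over at least five dilutions. n = 3.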

[2] = tested on: Radical scavenging activity; assay: Antioxidant activity against DPPH radical assessed as concentration required for 50% scavenging activity; type: functional; summary of the method: as §1
[3] = Inhibition of rat alpha-glucosidase assessed as p-nitrophenol release at 50 ug/ml
Summary of the method: (§2)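 Crude enzyme is the sonicated supernatant of rat intestinal acetone powder in normal saline (100:1 w/v). Sample (5 mg/mL DMSO stock) in 100 mM phosphate buffer, pH 6.8, is preincubated 5 min with enzyme. p-Nitrophenyl-α-D-glucopyranoside (5 mM solution) is added, and p-nitrophenol is read at 405 nm after 5 min. Blanks omit substrate; the control is DMSO. Inhibition % = (1 − B/A) × 100. IC50 is taken by log regression over ≥5 dilutions. n = 3.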

Rattus norvegicus = organism: Rattus norvegicus; assay: Inhibition of rat alpha-glucosidase assessed as p-nitrophenol release; summary of the method: as §2

**Q.** For O=c1c(O)c(-c2ccc(O)c(O)c2)oc2c1ccc1occc12, which Scavenging [1] is on record?
**A.** 64.9%

**Q.** And the Activity [2]?
**A.** 21 µM

**Q.** What about the Inhibition [3] of the same molecule?
**A.** 37.9%

**Q.** Which results are given for O=c1cc(-c2ccc(O)c(O)c2)oc2c1ccc1occc12?
**A.** Activity (Rattus norvegicus): 335 µM; Scavenging [1]: 55.1%; Activity [2]: 84.6 µM; Inhibition [3]: 25.6%

**Q.** With COc1c(-c2ccc3c(c2)OCO3)oc2cc(O)ccc2c1=O as the molecule, how does the Scavenging [1] read?
**A.** 68.3%

**Q.** And the Activity [2]?
**A.** 39 µM

**Q.** And the Inhibition [3]?
**A.** 36%

**Q.** What does the source list for COc1ccc(-c2cc(=O)c3c(O)cc(OC)cc3o2)cc1 [APIGENIN DIMETHYLETHER]?
**A.** SC50 [1]: inactive; Inhibition [3]: 4.4%

**Q.** What does the source list for COc1ccc2c(=O)c(OC)c(-c3ccc(OC)c(OC)c3)oc2c1 [FISETIN TETRAMETHYL ETHER]?
**A.** SC50 [1]: inactive; Inhibition [3]: 19.7%

**Q.** With COc1c(-c2ccccc2)oc2c(ccc3occc32)c1=O [KARANJIN] as the molecule, how does the SC50 [1] read?
**A.** inactive

**Q.** What about the Inhibition [3] of the same molecule?
**A.** 26.3%

**Q.** Which SC50 [1] does the source give for COc1c(C(=O)/C=C(\O)c2ccc3c(c2)OCO3)ccc2occc12 [OVALITENONE] here?
**A.** inactive

**Q.** What about the Inhibition [3] of the same molecule?
**A.** 29.7%

**Q.** Which SC50 [1] does the source give for COc1c2ccoc2cc2oc(-c3ccccc3)cc(=O)c12 [PINNATIN] here?
**A.** inactive

**Q.** And the Inhibition [3]?
**A.** 36.5%

**Q.** What does the source list for O=C(O)c1ccc2c(c1)OCO2 [PIPERONYLIC ACID]?
**A.** Scavenging [1]: 2.4%; Inhibition [3]: 18.4%

**Q.** Which SC50 [1] does the source give for COc1c(-c2ccc3c(c2)OCO3)oc2c3c(ccc2c1=O)OC(C)(C)C=C3 [PONGACHROMENE] here?
**A.** inactive

**Q.** What about the Inhibition [3] of the same molecule?
**A.** 22.8%

**Q.** Which results are given for O=c1cc(-c2ccc3c(c2)OCO3)oc2c1ccc1occc12 [PONGAGLABRONE]?
**A.** SC50 [1]: inactive; Inhibition [3]: 8.6%

**Q.** Which Activity (Rattus norvegicus) does the source give for COc1c(C(=O)/C=C(\O)c2ccccc2)ccc2occc12 [PONGAMOL] here?
**A.** 104 µM

**Q.** And the Scavenging [1]?
**A.** 11.2%

**Q.** And the Inhibition [3]?
**A.** 58.2%

**Q.** With COc1c(-c2ccc3c(c2)OCO3)oc2c(ccc3occc32)c1=O [PONGAPIN] as the molecule, how does the SC50 [1] read?
**A.** inactive

**Q.** What about the Inhibition [3] of the same molecule?
**A.** 21.4%

**Q.** Which results are given for COc1cc(O)c2c(=O)cc(-c3ccccc3)oc2c1 [TECHTOCHRYSIN]?
**A.** SC50 [1]: inactive; Inhibition [3]: 28.7%
